# Test results published in ChEMBL document CHEMBL1158430, “Bulky 1,4-benzoxazine derivatives with antifungal activity” (2009).
# The source made the active and inactive calls. No cut-off for these calls is given here.
# What was measured:
# Candida albicans [1] = assay: Antifungal activity against Candida albicans PCA-2 after 48 hrs by broth microdilution assay; type: functional; conditions: PCA-2, 48 h
# Procedure, shortened: (§1)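 Yeasts kept on Sabouraud agar by serial passage. A single colony was suspended in saline, washed twice, counted by hemocytometer and added at 5 × 10⁴ CFU in RPMI 1640/MOPS pH 7.0 to serial compound dilutions. Compounds were stocked in 20% ethanol. Incubation was at 37 °C. MIC is the lowest concentration giving complete growth inhibition, read visually.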
# Candida albicans [2] = assay: Antifungal activity against Candida albicans PCA-2 after 24 hrs by broth microdilution assay; type: functional; conditions: PCA-2, 24 h; procedure, shortened: as §1
# Candida albicans [3] = assay: Antifungal activity against Candida albicans CA-6 after 24 hrs by broth microdilution assay; type: functional; conditions: CA-6, 24 h; procedure, shortened: as §1
# Candida albicans [4] = assay: Antifungal activity against Candida albicans CA-6 after 48 hrs by broth microdilution assay; type: functional; conditions: CA-6, 48 h; procedure, shortened: as §1
# Candida albicans [5] = assay: Antifungal activity against Candida albicans CA-6 infected in CD1 mouse assessed as reduction of fungal burden in kidneys treated with 0.3 ml serum of 10 mg/kg, ip dosed mouse collected after 1 hr determined 7 days post-infection; type: functional, organism-based; set-up: dose 10 mg/kg; conditions: Kidney
# Procedure, shortened: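 Donor mice received 10 mg/kg i.p. or vehicle (0.2 ml 2% EtOH in saline); serum was collected 1 h later. Recipient CD1 mice received 0.3 ml serum i.p. 1 h before i.v. challenge with 7 × 10⁵ CA-6 per mouse. Kidney CFU were counted on Sabouraud agar 7 days after challenge.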
# Pichia kudriavzevii [6] = assay: Antifungal activity against Candida krusei after 24 hrs by broth microdilution assay; type: functional; procedure, shortened: as §1
# Pichia kudriavzevii [7] = assay: Antifungal activity against Candida krusei after 48 hrs by broth microdilution assay; type: functional; procedure, shortened: as §1
# Nakaseomyces glabratus [8] = assay: Antifungal activity against Candida glabrata after 24 hrs by broth microdilution assay; type: functional; procedure, shortened: as §1
# Nakaseomyces glabratus [9] = assay: Antifungal activity against Candida glabrata after 48 hrs by broth microdilution assay; type: functional; procedure, shortened: as §1
# Candida parapsilosis [10] = assay: Antifungal activity against Candida parapsilosis after 24 hrs by broth microdilution assay; type: functional; conditions: Lodderomyces parapsilosis; procedure, shortened: as §1
# Candida parapsilosis [11] = assay: Antifungal activity against Candida parapsilosis after 48 hrs by broth microdilution assay; type: functional; conditions: Lodderomyces parapsilosis; procedure, shortened: as §1
# Cryptococcus neoformans [12] = assay: Antifungal activity against Cryptococcus neoformans 6995 after 48 hrs by broth microdilution assay; type: functional; conditions: Cryptococcus neoformans, 6995, 48 h
# Cryptococcus neoformans [13] = assay: Antifungal activity against Cryptococcus neoformans CAP67 after 48 hrs by broth microdilution assay; type: functional; conditions: CAP67, 48 h
# Candida albicans [14] = assay: Antifungal activity against Candida albicans CA-6 infected in CD1 mouse assessed as survival from fungus-induced mortality at 10 mg/kg, ip pretreated 2 hrs before fungus-challenge and once daily for 6 days; type: functional
# Procedure, shortened: (§2)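 Female outbred CD1 mice, 8–10 weeks old, infected i.v. on day 0 with C. albicans CA-6 blastospores (7 × 10⁵/mouse). Given 10 mg/kg i.p. 2 h before infection, then once daily for 6 consecutive days. Vehicle was 0.2 ml 2% EtOH in saline i.p. Survival monitored over a 30-day observation period. Three repeat experiments, 4 animals/group.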
# Candida albicans [15] = assay: Antifungal activity against Candida albicans CA-6 infected in CD1 mouse assessed as reduction of fungal burden in kidneys at 10 mg/kg, ip pretreated 2 hrs before fungus-challenge and once daily for 6 days measured 7 days post-infection; type: functional, organism-based; set-up: dose 10 mg/kg; conditions: Kidney
# Procedure, shortened: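 Female outbred CD1 mice, 8–10 weeks old, were infected i.v. on day 0 with 2.5 × 10⁵ CA-6 blastospores. Dosing was 10 mg/kg i.p. 2 h before challenge, then daily for 6 days; vehicle was 0.2 ml 2% EtOH in saline i.p. At day 7, kidney homogenates were serially diluted and plated on Sabouraud agar for CFU. Three experiments, 4 mice/group.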
# Candida albicans [16] = assay: Antifungal activity against Candida albicans CA-6 infected in CD1 mouse assessed as reduction of inflammatory foci in kidney at 10 mg/kg, ip pretreated 2 hrs before fungus-challenge and once daily for 6 days measured 7 days post-infection by periodic acid-Schiff staining; type: functional, organism-based; set-up: dose 10 mg/kg
# Procedure, shortened: (§3)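 CD1 mice were challenged i.v. with 7 × 10⁵ CA-6 per mouse. Dosing was 10 mg/kg 2 h before challenge, then once daily for 6 days. Kidneys were excised 7 days post-infection, formalin-fixed and paraffin-embedded. Sections were stained with periodic acid-Schiff and assessed histologically for fungal cells and inflammatory foci.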
# Candida albicans [17] = assay: Antifungal activity against Candida albicans CA-6 infected in CD1 mouse assessed as reduction fungal cell number in kidney at 10 mg/kg, ip pretreated 2 hrs before fungus-challenge and once daily for 6 days measured 7 days post-infection by periodic acid-Schiff staining; type: functional, organism-based; set-up: dose 10 mg/kg; procedure, shortened: as §3
# Candida albicans [18] = assay: Antifungal activity against Candida albicans CA-6 infected in CD1 mouse assessed as survival days in 30 days observation period at 10 mg/kg, ip pretreated 2 hrs before fungus-challenge and once daily for 6 days; type: functional; conditions: route intraperitoneal; procedure, shortened: as §2
Compound,MIC (Candida albicans [1]),MIC (Candida albicans [2]),MIC (Candida albicans [3]),MIC (Candida albicans [4]),Activity (Candida albicans [5]),MIC (Pichia kudriavzevii [6]),MIC (Pichia kudriavzevii [7]),MIC (Nakaseomyces glabratus [8]),MIC (Nakaseomyces glabratus [9]),MIC (Candida parapsilosis [10]),MIC (Candida parapsilosis [11]),MIC (Cryptococcus neoformans [12]),MIC (Cryptococcus neoformans [13]),Activity (Candida albicans [14]; route intraperitoneal),Activity (Candida albicans [15]),Activity (Candida albicans [16]),Activity (Candida albicans [17]),Activity (Candida albicans [14]),Activity (Candida albicans [18])
CCCCC1Oc2ccc(OC[C@@H]3CO[C@](Cn4ccnc4)(c4ccc(Cl)cc4Cl)O3)cc2N(C)C1=O (relative stereo),> 500 µg/mL,> 500 µg/mL,0.49 µg/mL,0.49 µg/mL,Active,3.9 µg/mL,7.8 µg/mL,62.5 µg/mL,> 500 µg/mL,125 µg/mL,500 µg/mL,7.8 µg/mL,3.9 µg/mL,50%,Active,Active,Active,–,–
CN1C(=O)COc2ccc(OC[C@@H]3CO[C@](Cn4ccnc4)(c4ccc(Cl)cc4Cl)O3)cc21 (relative stereo),> 500 µg/mL,> 500 µg/mL,0.49 µg/mL,0.49 µg/mL,–,15.6 µg/mL,> 500 µg/mL,15.6 µg/mL,250 µg/mL,> 500 µg/mL,> 500 µg/mL,1.95 µg/mL,0.03 µg/mL,–,–,–,–,inactive,–
CN1C(=O)COc2ccc(OC[C@H]3CO[C@](Cn4ccnc4)(c4ccc(Cl)cc4Cl)O3)cc21 (relative stereo),> 500 µg/mL,> 500 µg/mL,0.49 µg/mL,0.49 µg/mL,–,15.6 µg/mL,> 500 µg/mL,7.8 µg/mL,> 500 µg/mL,250 µg/mL,> 500 µg/mL,0.24 µg/mL,0.0019 µg/mL,–,–,–,–,inactive,–
CCCCC1Oc2ccc(OC[C@H]3CO[C@](Cn4ccnc4)(c4ccc(Cl)cc4Cl)O3)cc2N(C)C1=O (relative stereo),125 µg/mL,125 µg/mL,0.49 µg/mL,0.49 µg/mL,Active,3.9 µg/mL,3.9 µg/mL,31.2 µg/mL,125 µg/mL,31.2 µg/mL,31.2 µg/mL,7.8 µg/mL,1.95 µg/mL,–,Active,Active,Active,–,23 days
OC(Cn1cncn1)(Cn1cncn1)c1ccc(F)cc1F [FLUCONAZOLE],> 500 µg/mL,> 500 µg/mL,< 0.0076 µg/mL,< 0.0076 µg/mL,Active,250 µg/mL,> 500 µg/mL,125 µg/mL,250 µg/mL,7.8 µg/mL,15.6 µg/mL,3.9 µg/mL,0.49 µg/mL,75%,Active,Active,Active,–,–
CC(=O)N1CCN(c2ccc(OCC3COC(Cn4ccnc4)(c4ccc(Cl)cc4Cl)O3)cc2)CC1 (centres undefined) [KETOCONAZOLE],15.6 µg/mL,15.6 µg/mL,< 0.0076 µg/mL,< 0.0076 µg/mL,–,0.49 µg/mL,0.97 µg/mL,0.12 µg/mL,1.95 µg/mL,< 6e-05 µg/mL,0.00095 µg/mL,0.00095 µg/mL,0.00012 µg/mL,–,–,–,–,–,–
